Calls of active or inactive are those of the source. The calls are words filed in the database; no cut-off is given here.
How the values were obtained:
Assay type in all cases: nucleic-acid assay
[1] = test system: Nucleic Acid; assay: Binding affinity to A3T3 repeat not-containing DNA0 (unknown origin) assessed as increase in fluorescence intensity at 10 nM by fluorescence titration method
Procedure, shortened: (§1)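 Ligand at 10 nM in 3.0 mM HEPES, 3.0 mM NaCl, pH 7.0 is stirred 4 h at room temperature in a quartz cell. DNA is added in aliquots, 0–0.8 μM (0–4 μM in A3T3), with 1 h stirring after each addition. Fluorescence is read with 363 nm excitation at 25 °C and ΔF is plotted against A3T3 concentration. Data are fitted to a two-mode (high/low affinity) model. McGhee–von Hippel analysis then gives n, K and ω.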

[2] = test system: Nucleic Acid; assay: Binding affinity to A3T3 repeat containing DNA5(3) (unknown origin) assessed as association constant for changes at 275 nm at 0 to 4 uM by CD spectroscopy
[3] = test system: Nucleic Acid; assay: Binding affinity to A3T3 repeat containing DNA5(3) (unknown origin) assessed as cooperativity with DNA at 10 nM by fluorescence titration based McGhee-von Hippel analysis; procedure, shortened: as §1
[4] = test system: Nucleic Acid; assay: Binding affinity to A3T3 repeat containing DNA5(3) (unknown origin) at 0 to 4 uM by CD spectroscopy
[5] = test system: Nucleic Acid; assay: Binding affinity to A3T3 repeat containing DNA1 (unknown origin) at 10 uM by CD spectroscopy
Procedure, shortened: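 CD spectrum of DNA1 (5 μM in A3T3) recorded alone and with ligand at 10 μM (2 equiv relative to A3T3).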

[6] = test system: Nucleic Acid; assay: Binding affinity to A3T3 repeat containing DNA5(3) (unknown origin) assessed as association constant for changes at 327 nm at 0 to 4 uM by CD spectroscopy
[7] = test system: Nucleic Acid; assay: Binding affinity to A3T3 repeat containing DNA5(3) (unknown origin) at 5 uM by UV-vis spectroscopy
Procedure, shortened: (§2)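 UV–vis spectra of 5 μM ligand with or without DNA5(3), in 3.0 mM HEPES, 3.0 mM NaCl, pH 7.0, 25 °C. Samples are stirred 7 h at room temperature before measurement. Band shifts and % absorbance change are recorded for the Hoechst and quinoline regions.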

[8] = test system: Nucleic Acid; assay: Binding affinity to A3T3 repeat containing DNA5(3) (unknown origin) assessed as Hoechst region-induced shift to longer wavelength (372.5 to 384.5 nm) with increase in intensity at 5 uM by UV-vis spectroscopy; procedure, shortened: as §2
[9] = test system: Nucleic Acid; assay: Binding affinity to A3T3 repeat containing DNA5(3) (unknown origin) assessed as quinoline region-induced shift to shorter wavelength (328.5 to 326.5 nm) with % increase in intensity at 5 uM by UV-vis spectroscopy; procedure, shortened: as §2

CN1CCN(c2cc(C(=O)NCCN(CCC(=O)NCCOCCOCCNC(=O)COc3ccc4ncccc4c3)CCC(=O)NCCOCCOCCNC(=O)COc3ccc4ncccc4c3)c3nc(-c4ccc5nc(-c6ccc(O)cc6)[nH]c5c4)[nH]c3c2)CC1
Activity [1]: inactive
K [2]: 6.5 ×10⁶ /M
Activity [3]: Active
Activity [4]: Active
Activity [5]: inactive
K [6]: 3.9 ×10⁵ /M
Activity [7]: Active
Activity [8]: 50%
Activity [9]: 43%

CN1CCN(c2cc(C(=O)NCCN(CCC(=O)NCCNC(=O)COc3ccc4ncccc4c3)CCC(=O)NCCNC(=O)COc3ccc4ncccc4c3)c3nc(-c4ccc5nc(-c6ccc(O)cc6)[nH]c5c4)[nH]c3c2)CC1
Activity [3]: inactive

CN1CCN(c2cc(C(=O)NCCN(CCC(=O)NCCOCCOCCNC(=O)COc3ccc4nccnc4c3)CCC(=O)NCCOCCOCCNC(=O)COc3ccc4nccnc4c3)c3nc(-c4ccc5nc(-c6ccc(O)cc6)[nH]c5c4)[nH]c3c2)CC1
Activity [3]: inactive

CN1CCN(c2cc(C(=O)NCCN(CCC(=O)NCCOCCOCC(=O)NCCOCCOCCNC(=O)COc3ccc4ncccc4c3)CCC(=O)NCCOCCOCC(=O)NCCOCCOCCNC(=O)COc3ccc4ncccc4c3)c3nc(-c4ccc5nc(-c6ccc(O)cc6)[nH]c5c4)[nH]c3c2)CC1
Activity [3]: inactive

CN1CCN(c2cc(C(=O)NCCN(CCC(=O)NCCOCCOCCNC(=O)COc3ccc4ccccc4c3)CCC(=O)NCCOCCOCCNC(=O)COc3ccc4ccccc4c3)c3nc(-c4ccc5nc(-c6ccc(O)cc6)[nH]c5c4)[nH]c3c2)CC1
Activity [3]: Active

CN1CCN(c2cc(C(=O)NCCN(CCC(=O)NCCOCCOCCNC(=O)COc3ccc4ccccc4n3)CCC(=O)NCCOCCOCCNC(=O)COc3ccc4ccccc4n3)c3nc(-c4ccc5nc(-c6ccc(O)cc6)[nH]c5c4)[nH]c3c2)CC1
Activity [3]: inactive

CN1CCN(c2cc(C(=O)NCCN(CCC(=O)NCCOCCOCCNC(=O)COc3ccc4cnccc4c3)CCC(=O)NCCOCCOCCNC(=O)COc3ccc4cnccc4c3)c3nc(-c4ccc5nc(-c6ccc(O)cc6)[nH]c5c4)[nH]c3c2)CC1
Activity [3]: Active

CN1CCN(c2cc(C(=O)NCCN(CCC(=O)NCCOCCOCCNC(=O)COc3cccnc3)CCC(=O)NCCOCCOCCNC(=O)COc3cccnc3)c3nc(-c4ccc5nc(-c6ccc(O)cc6)[nH]c5c4)[nH]c3c2)CC1
Activity [3]: inactive

CN1CCN(c2cc(C(=O)NCCN(CCC(=O)NCCOCCOCCNC(=O)COc3ccc4ncccc4c3Br)CCC(=O)NCCOCCOCCNC(=O)COc3ccc4ncccc4c3Br)c3nc(-c4ccc5nc(-c6ccc(O)cc6)[nH]c5c4)[nH]c3c2)CC1
Activity [7]: inactive

Reference: ChEMBL document CHEMBL3596099, “Strong positive cooperativity in binding to the A3T3 repeat by Hoechst 33258 derivatives attaching the quinoline units at the end of a branched linker” (Bioorg Med Chem, 2015)
